Test results published in ChEMBL document CHEMBL5058577, “EUbOPEN Chemogenomics Library 2 (Multiplex)” (2022).

Test system: HEK-293T
Test: Multiplex assay against HEK293T
Format: toxicity, cell-based
Details: human
Procedure, shortened: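 Values for tubulin, mitochondrial-mass and membrane-permeability phenotypes are per cents of cells with healthy nuclei. These cells were identified by CellPathfinder machine-learning gating of live cells that had been stained at seeding with Hoechst33342, BioTracker Green Microtubule Cytoskeleton Dye, MitoTracker Red and Annexin V Alexa Fluor 680 and imaged on a CQ1 microscope at 37°C and 5% CO2 after compound addition. The gating first set Hoechst high-intensity objects apart from normal cells, then split normal cells into healthy, pyknosed or fragmented nuclei, and pyknosed cells into mitotic or apoptotic.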

[1] = 12 h, 1 µM, compound concentration 1 uM, replicate 1
[2] = 12 h, 1 µM, compound concentration 1 uM, replicate 2
[3] = 12 h, 10 µM, compound concentration 10 uM, replicate 1
[4] = 12 h, 10 µM, compound concentration 10 uM, replicate 2
[5] = 24 h, 1 µM, compound concentration 1 uM, replicate 1
[6] = 24 h, 1 µM, compound concentration 1 uM, replicate 2
[7] = 24 h, 10 µM, compound concentration 10 uM, replicate 1
[8] = 24 h, 10 µM, compound concentration 10 uM, replicate 2
[9] = 48 h, 1 µM, compound concentration 1 uM, replicate 1
[10] = 48 h, 1 µM, compound concentration 1 uM, replicate 2
[11] = 48 h, 10 µM, compound concentration 10 uM, replicate 1
[12] = 48 h, 10 µM, compound concentration 10 uM, replicate 2

CCCOc1ccc2[nH]cc(C3=CCNCC3)c2n1.Cl
Population Apoptotic (%) [1]: 32% | Population Fragmented Nuclei (%) [1]: 5% | Population Healthy Nuclei (%) [1]: 81% | Population Hoechst High Intensity Objects (%) [1]: 5% | Population Membrane Permeable-Phenotype (%) [1]: 0% | Population Mitochondria Different-Phenotype (%) [1]: 41% | Population Mitotic Cells (%) [1]: 68% | Population Normal (%) [1]: 94% | Population Pyknosed Nuclei (%) [1]: 12% | Population Tubulin-Different-Phenotype (%) [1]: 39% | Total Cell Count [1]: 416 | Population Apoptotic (%) [2]: 44% | Population Fragmented Nuclei (%) [2]: 6% | Population Healthy Nuclei (%) [2]: 82% | Population Hoechst High Intensity Objects (%) [2]: 4% | Population Mitochondria Different-Phenotype (%) [2]: 52% | Population Mitotic Cells (%) [2]: 55% | Population Normal (%) [2]: 95% | Population Pyknosed Nuclei (%) [2]: 10% | Population Tubulin-Different-Phenotype (%) [2]: 21% | Total Cell Count [2]: 344 | Population Apoptotic (%) [3]: 43% | Population Fragmented Nuclei (%) [3]: 5% | Population Healthy Nuclei (%) [3]: 78% | Population Hoechst High Intensity Objects (%) [3]: 10% | Population Membrane Permeable-Phenotype (%) [3]: 0% | Population Mitochondria Different-Phenotype (%) [3]: 58% | Population Mitotic Cells (%) [3]: 56% | Population Normal (%) [3]: 89% | Population Pyknosed Nuclei (%) [3]: 15% | Population Tubulin-Different-Phenotype (%) [3]: 41% | Total Cell Count [3]: 446 | Population Apoptotic (%) [4]: 55% | Population Fragmented Nuclei (%) [4]: 6% | Population Healthy Nuclei (%) [4]: 82% | Population Hoechst High Intensity Objects (%) [4]: 4% | Population Mitochondria Different-Phenotype (%) [4]: 76% | Population Mitotic Cells (%) [4]: 44% | Population Normal (%) [4]: 95% | Population Pyknosed Nuclei (%) [4]: 11% | Total Cell Count [4]: 387 | Population Apoptotic (%) [5]: 28% | Population Fragmented Nuclei (%) [5]: 10% | Population Healthy Nuclei (%) [5]: 76% | Population Hoechst High Intensity Objects (%) [5]: 3% | Population Membrane Permeable-Phenotype (%) [5]: 0% | Population Mitochondria Different-Phenotype (%) [5]: 26% | Population Mitotic Cells (%) [5]: 71% | Population Normal (%) [5]: 96% | Population Pyknosed Nuclei (%) [5]: 12% | Population Tubulin-Different-Phenotype (%) [5]: 24% | Total Cell Count [5]: 558 | Population Apoptotic (%) [6]: 35% | Population Fragmented Nuclei (%) [6]: 9% | Population Healthy Nuclei (%) [6]: 80% | Population Hoechst High Intensity Objects (%) [6]: 2% | Population Membrane Permeable-Phenotype (%) [6]: 1% | Population Mitochondria Different-Phenotype (%) [6]: 29% | Population Mitotic Cells (%) [6]: 64% | Population Normal (%) [6]: 97% | Population Pyknosed Nuclei (%) [6]: 9% | Population Tubulin-Different-Phenotype (%) [6]: 14% | Total Cell Count [6]: 425 | Population Apoptotic (%) [7]: 39% | Population Fragmented Nuclei (%) [7]: 12% | Population Healthy Nuclei (%) [7]: 74% | Population Hoechst High Intensity Objects (%) [7]: 7% | Population Membrane Permeable-Phenotype (%) [7]: 0% | Population Mitochondria Different-Phenotype (%) [7]: 50% | Population Mitotic Cells (%) [7]: 60% | Population Normal (%) [7]: 92% | Population Pyknosed Nuclei (%) [7]: 12% | Population Tubulin-Different-Phenotype (%) [7]: 38% | Total Cell Count [7]: 583 | Population Apoptotic (%) [8]: 51% | Population Fragmented Nuclei (%) [8]: 6% | Population Healthy Nuclei (%) [8]: 81% | Population Hoechst High Intensity Objects (%) [8]: 3% | Population Mitochondria Different-Phenotype (%) [8]: 63% | Population Mitotic Cells (%) [8]: 48% | Population Normal (%) [8]: 96% | Population Pyknosed Nuclei (%) [8]: 11% | Population Tubulin-Different-Phenotype (%) [8]: 34% | Total Cell Count [8]: 502 | Population Apoptotic (%) [9]: 17% | Population Fragmented Nuclei (%) [9]: 13% | Population Healthy Nuclei (%) [9]: 79% | Population Hoechst High Intensity Objects (%) [9]: 2% | Population Membrane Permeable-Phenotype (%) [9]: 0% | Population Mitochondria Different-Phenotype (%) [9]: 15% | Population Mitotic Cells (%) [9]: 82% | Population Normal (%) [9]: 97% | Population Pyknosed Nuclei (%) [9]: 6% | Population Tubulin-Different-Phenotype (%) [9]: 12% | Total Cell Count [9]: 872 | Population Apoptotic (%) [10]: 38% | Population Fragmented Nuclei (%) [10]: 9% | Population Healthy Nuclei (%) [10]: 82% | Population Hoechst High Intensity Objects (%) [10]: 1% | Population Membrane Permeable-Phenotype (%) [10]: 1% | Population Mitochondria Different-Phenotype (%) [10]: 20% | Population Mitotic Cells (%) [10]: 61% | Population Normal (%) [10]: 98% | Population Pyknosed Nuclei (%) [10]: 7% | Population Tubulin-Different-Phenotype (%) [10]: 9% | Total Cell Count [10]: 657 | Population Apoptotic (%) [11]: 35% | Population Fragmented Nuclei (%) [11]: 14% | Population Healthy Nuclei (%) [11]: 76% | Population Hoechst High Intensity Objects (%) [11]: 6% | Population Membrane Permeable-Phenotype (%) [11]: 0% | Population Mitochondria Different-Phenotype (%) [11]: 41% | Population Mitotic Cells (%) [11]: 64% | Population Normal (%) [11]: 93% | Population Pyknosed Nuclei (%) [11]: 8% | Population Tubulin-Different-Phenotype (%) [11]: 23% | Total Cell Count [11]: 776 | Population Apoptotic (%) [12]: 26% | Population Fragmented Nuclei (%) [12]: 13% | Population Healthy Nuclei (%) [12]: 80% | Population Hoechst High Intensity Objects (%) [12]: 5% | Population Mitochondria Different-Phenotype (%) [12]: 37% | Population Mitotic Cells (%) [12]: 73% | Population Normal (%) [12]: 94% | Population Pyknosed Nuclei (%) [12]: 6% | Population Tubulin-Different-Phenotype (%) [12]: 20% | Total Cell Count [12]: 733
